We go through 20 compounds from ChEMBL document CHEMBL4699587, “Pyridine-4(1H)-one Alkaloids from Waltheria indica as Antitrypanosomatid Agents” (J Nat Prod, 2020).

Series [1] concerns L6. As to the kind of experiment: Cytotoxicity against rat L6 cells assessed as reduction in cell viability after 70 hrs by resazurin dye based inverted microscopic analysis. Conditions: L6, 70 h.
Series [2] is described as follows: Selectivity index, ratio of IC50 for cytotoxicity against rat L6 cells to IC50 for growth inhibition of amastigote form of Trypanosoma cruzi Tulahuen C2C4 expressing LacZ infected in rat L6 cells. It counts as toxicity, cell-based. The settings on record: read-out: Ratio IC50. In outline:
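Selectivity index is calculated as the IC50 for cytotoxicity in uninfected rat skeletal L6 host cells divided by the IC50 against T. cruzi (Tulahuen C4) amastigotes. Both IC50 values are in µM.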

Series [3] deals with Trypanosoma cruzi. Nature of the series: Growth inhibition of amastigote form of Trypanosoma cruzi Tulahuen C2C4 expressing LacZ infected in rat L6 cells assessed as reduction in parasitic growth incubated for 96 hra by CPRG/Nonidet reagent based inverted microscopic analysis. The format is functional, organism-based. In outline:
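Intracellular amastigotes of T. cruzi Tulahuen C4 strain were tested in vitro for growth inhibition. IC50 values are in µM, given as the mean of two independent assays or the mean of three independent assays ± SD.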

As for `COc1c(C)[nH]c2c(c1=O)[C@@H](CCCCCc1ccccc1)CC[C@H]2OC`, the values for the IC50 in series [1] and in series [3] were 1.8 µM and 0.1 µM, respectively. The selectivity ratio in series [2] is 13.8.

`CCCCCCCC[C@H]1CC[C@@H](O)c2[nH]c(C)c(OC)c(=O)c21`: the IC50 in series [1] came to 26.2 µM; in series [3] it was 6.5 µM. The selectivity ratio in series [2] stood at 4.

On to `COc1c(C)[nH]c(CCCCCCCCCc2ccccc2)cc1=O`, for which the IC50 is greater than 29 µM in series [1] and 2.1 µM in series [3]. The selectivity ratio in series [2] is greater than 13.

With `COc1c(C)[nH]c2c(c1=O)[C@@H](CCCCCc1ccccc1)CCC2`, the IC50 in series [1] came out at 6.5 µM; in series [3] it was 1.3 µM. In addition, in series [2], the selectivity ratio worked out at 5.

As to `COc1c(C)[nH]c2ccc3c(c2c1=O)[C@@H]1CC[C@H](O)[C@@]3(c2ccccc2)O1`, the IC50 in series [1] was greater than 22 µM; in series [3], greater than 20 µM. Also, in series [2], the selectivity ratio was greater than 1.

Consider `COc1ccccc1[C@@]12CC[C@@H](OC1)c1c2ccc2[nH]c(C)c(OC)c(=O)c12`, for which the IC50 is greater than 26 µM in series [1] and 19 µM in series [3]. For the same compound, the selectivity ratio in series [2] is greater than 1.

For `CCCCCCCCc1cccc2[nH]c(C)c(OC)c(=O)c12`, the IC50 in series [1] was 15 µM; in series [3] it was 10 µM. Further, the selectivity ratio in series [2] was determined as 1.5.

On to `COc1ccccc1[C@]12CC[C@H](O[C@@H]1OC)c1c2ccc2[nH]c(C)c(OC)c(=O)c12`, for which the results for the IC50 in series [1] and in series [3] were greater than 24 µM and 18.7 µM, respectively. Also, the selectivity ratio in series [2] is greater than 1.

`COc1c(C)n(OC)c2c(c1=O)[C@@H](CCCC[C@H](O)c1ccccc1)CCC2`: the IC50 in series [1] was greater than 26 µM; in series [3] it was 7.5 µM. Also, the selectivity ratio in series [2] was greater than 3.5.

As to `COc1c(C)[nH]c2c(OC)ccc(CCCCCc3ccccc3)c2c1=O`, the IC50 in series [1] was greater than 26 µM; in series [3], 2.1 µM. Moreover, in series [2], the selectivity ratio is greater than 12.5.

On to `COc1c(CO)[nH]c2c(c1=O)[C@H](CCCCCc1ccccc1)CCC2`, for which the values for the IC50 in series [1] and in series [3] were greater than 28 µM and 7 µM, respectively. In addition, the selectivity ratio in series [2] is greater than 4.

Regarding `COc1cc(CCCCCc2ccccc2)c2c(=O)c(OC)c(C)[nH]c2c1OC`, the IC50 in series [1] was greater than 23 µM; in series [3] it was 12.9 µM. Moreover, the selectivity ratio in series [2] was greater than 1.5.

For `COc1ccc(OC)c([C@@]2(O)c3ccc4[nH]c(C)c(OC)c(=O)c4c3[C@@H]3CC[C@H]2O3)c1`, the results for the IC50 in series [1] and in series [3] were greater than 25 µM and 14.7 µM, respectively. Moreover, the selectivity ratio in series [2] was greater than 1.

Consider `COc1c(C)[nH]c2c(c1=O)[C@@H](CCCCCc1ccccc1)CCC2=O`, for which the concentration for half-maximal inhibition (IC50) came out at 12 µM in series [1] and 0.5 µM in series [3]. Further, in series [2], the selectivity ratio was 24.5.

Turning to `COc1c(CO)[nH]c2ccc3c(c2c1=O)[C@@H]1CCC[C@@]3(c2ccccc2)O1`, the IC50 in series [1] is greater than 22 µM; in series [3], 14.7 µM. Moreover, in series [2], the selectivity ratio is greater than 1.5.

With `COc1cc(OC)cc(C2=CCCCc3c2ccc2[nH]c(C)c(OC)c(=O)c32)c1`, the IC50 in series [1] was greater than 25 µM; in series [3], 13.1 µM. Besides, the selectivity ratio in series [2] is greater than 1.5.

Take `CCCCCCCCCCCCc1cc(=O)c(OC)c(C)[nH]1`: the IC50 in series [1] was greater than 32 µM; in series [3], 5 µM. The selectivity ratio in series [2] is greater than 6.

Regarding `COc1c(CO)n(OC)c2c(c1=O)[C@H](CCCCCc1ccccc1)CCC2`, the values for the IC50 in series [1] and in series [3] were greater than 26 µM and 3.9 µM, respectively. For the same compound, the selectivity ratio in series [2] is greater than 6.

Consider `COc1c(C)[nH]c2c(c1=O)[C@@H](CCCCCc1ccccc1)CC[C@H]2O`, for which the IC50 is greater than 28 µM in series [1] and 0.8 µM in series [3]. The selectivity ratio in series [2] was greater than 33.

Take `O=C(Cn1ccnc1[N+](=O)[O-])NCc1ccccc1` [BENZNIDAZOLE]: the IC50 in series [1] was greater than 345 µM; in series [3] it was 2.9 µM. Moreover, the selectivity ratio in series [2] is greater than 119.
